Compound activity deposited in PubChem by several laboratories.
Rows were chosen to be rich in hits. Some 0.9% of all compounds tested hit in one or more screens of this group.
Biofilm kill mix = mixture kills Candida albicans biofilm cells. C. albicans biofilm persisters + clotrimazole, fluorescence viability; primary screen in compound mixtures of four per well. inhibition, % at 7.6 µM. hit rate 0.02% among 120,000. AID 1242;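 active means inhibition above 30.3% in the primary screen of four-compound pools, then above 30% when the compound was retested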;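 further: compounds exposed to preformed 24 h biofilms for 48 h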
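Assay system: C. albicans biofilms / Medium: RPMI/MOPS medium, pH 7.0 / Schedule: biofilm formation 24 h, compound exposure 48 h, 37 °C / Measured by: Alamar Blue fluorescence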
S1P3 antagonist = blocks the human S1P3 receptor; Q99500; CHO S1P3 NFAT-BLA reporter, FRET fluorescence, antagonist mode; inhibition, % at 4.98 µM; hit rate 0.27% among 170,000; AID 485;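 active means inhibition above the plate cutoff, the mean inhibition of test wells on that plate plus 3 SD, cut at about 28% in these data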;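 further: cells challenged with S1P at its EC80 of 0.8 µM; blue over green emission ratio from cleaved BLA substrate after 4 h stimulation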
S1P4 ag = human S1P4 receptor agonism | O95977 | S1P4-expressing cell line, agonist reporter assay | activation, % at 4.98 µM | hit rate 0.35% among 220,000 | AID 1509; in the data active means activation above about 11%
S1P4 antagonist = blocks the human S1P4 receptor. O95977. S1P4-expressing cells, antagonist mode, reporter read-out. inhibition, % at 4.98 µM. hit rate 0.26% among 220,000; in the data active means inhibition above about 29%
Mdm2 ligase inh = Mdm2 E3 ligase (human) inhibition; Q00987; cell-based MDM2 ubiquitination luciferase reporter, 2 h; 0 = plate control, 100 = twice control, blank-subtracted; signal enhancement, % at 5 µM; hit rate 0.11% among 210,000;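 active means signal enhancement of 30% or more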;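 further: luminescence tracks abundance of the self-degrading MDM2-luciferase fusion protein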
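Assay system: stable mammalian line carrying autodegrading MDM2–luciferase fusion reporter; Input: 2000 cells in each well; Compound dosing: single-point 5 µM; Schedule: 2 h compound exposure at 37 °C; Signal: SteadyLite luciferase luminescence after 15 min room-temperature reagent incubation; Evaluation: % luminescence enhancement versus blank-corrected plate control mean; Benchmarks: plate controls and plate blanks.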
S1P4 ag conf = human S1P4 agonism, confirmation; S1P4 agonist cell-based reporter assay; activation, % at 4.98 µM; shares compounds with S1P4 ag; hit rate 7% among 740; in the data active means activation above about 12%
S1P1 ag = human S1P1 agonism as S1P4 agonist counter-screen | shares compounds with S1P4 ag | S1P1 agonist cell-based assay, activation | activation, % at 4.98 µM | hit rate 4% among 740 | AID 1563; in the data active means activation above about 21%
Target sequence (P21453 whole entry, looked up): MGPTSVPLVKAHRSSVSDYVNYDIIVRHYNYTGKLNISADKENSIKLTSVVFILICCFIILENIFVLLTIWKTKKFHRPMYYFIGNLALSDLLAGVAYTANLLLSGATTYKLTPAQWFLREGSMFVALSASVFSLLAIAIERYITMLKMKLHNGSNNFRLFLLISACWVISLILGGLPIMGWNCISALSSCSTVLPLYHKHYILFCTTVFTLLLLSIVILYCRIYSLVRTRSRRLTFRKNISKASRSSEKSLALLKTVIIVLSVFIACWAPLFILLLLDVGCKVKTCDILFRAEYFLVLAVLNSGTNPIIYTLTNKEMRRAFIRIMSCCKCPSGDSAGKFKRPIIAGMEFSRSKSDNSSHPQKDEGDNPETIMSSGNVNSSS
Each line names hits and unclear results; the compound was inactive in the other large screens (follow-up assays come after a bar, where shown).

OC(CNCc1ccccc1C(F)(F)F)C(F)(F)F (centres undefined)	none
COc1ccc(OC(C)C(=O)Nc2ccccc2C(F)(F)F)cc1 (centres undefined)	S1P4 ag 86.0, Mdm2 ligase inh 261.7 | S1P4 ag conf inactive | S1P1 ag inactive
CN(C)CCCNC(=S)Nc1ccc(Br)cc1	none
O=C(/C=C/c1ccc(Br)cc1)c1ccc(NC(=O)c2ccco2)cc1	none
CCCCCCCCCCn1c2c(c(=N)c3c1CCC3)CCC2	none (no result: Biofilm kill mix, S1P3 antagonist)
CCC(C)c1ccccc1NC(=O)COC(=O)c1ccc2[nH]c3c(c2c1)CCCC3 (centres undefined)	none
CCOC(=O)c1sc(NC(C)=O)nc1C	none (no result: Biofilm kill mix, S1P3 antagonist)
N#CC(C#N)=C(N)CSc1cccc[n+]1[O-]	none
O=C(Nc1ccc2nc(-c3ccco3)c(-c3ccco3)nc2c1)NC1CC1	none (no result: S1P3 antagonist)
CC/C(=N/O)C(=O)c1ccc(Br)cc1	none
O=C(O)CCC(=O)Nc1ccccc1C(=O)N1CCN(c2ccc(Cl)cc2)CC1	S1P4 ag 122 | S1P4 ag conf inactive | S1P1 ag inactive
NC(=S)NNC(=O)c1cc(C(F)(F)F)cc(C(F)(F)F)c1	S1P4 ag 77 | S1P4 ag conf inactive | S1P1 ag inactive
CCCn1c(SCC(=O)Nc2cc(S(=O)(=O)N3CCOCC3)ccc2OC)n[nH]c1=O	none
CCOC(=O)CS(=O)(=O)c1nc(-c2ccc(F)cc2)cc(C(F)(F)F)n1	none (no result: Biofilm kill mix)
CCOC(=O)C1C(=O)N(C(=O)c2cncc(Br)c2)CC1c1ccccc1 (centres undefined)	S1P4 ag 19.8 (no result: Biofilm kill mix) | S1P4 ag conf inactive | S1P1 ag inactive
Cn1c(CNc2ccc(F)cc2)nnc1SCC(=O)NNC(=O)Cc1ccccc1	S1P4 ag 15.7 | S1P4 ag conf inactive | S1P1 ag inactive
Nc1ccccc1-c1nc2ccccc2s1	none
CC(C)(C)C(=O)Cn1ncc(N2CCCC2)c(Br)c1=O	none (no result: Biofilm kill mix, S1P3 antagonist)
Cc1cc(=O)[nH]c(NN=C2C3CC4CC(C3)CC2C4)n1	none
Cc1ccsc1/C=N\NC(=O)Cn1nnc2ccccc21	S1P4 ag 28 | S1P4 ag conf inactive | S1P1 ag inactive
CCc1sc(NC(=O)C(C)C)nc1-c1ccccc1	none
COc1ccc2nc(SCCN(C)C)[nH]c2c1	none
Nc1nc(N2CCOCC2)nc2ccccc12	S1P4 ag 21.6 (no result: Biofilm kill mix) | S1P4 ag conf inactive | S1P1 ag inactive
COc1ccc(CCNC(=O)c2cc(C(=O)c3cc(C)ccc3O)cn(CCc3ccc(OC)cc3)c2=O)cc1	none
CCC(=O)Nc1cccc(C(=O)/C=C/c2ccc(F)cc2)c1	none
CCc1cccc(Nc2cc(C)nc3ncnn23)c1	S1P4 ag 156.3 (no result: Mdm2 ligase inh) | S1P4 ag conf inactive | S1P1 ag inactive
O=[N+]([O-])c1ccc(OCCO)c(P(=O)(c2ccccc2)c2ccccc2)c1	S1P4 ag 154.6 | S1P4 ag conf inactive | S1P1 ag inactive
O=C(O)CCCSc1nccn1-c1ccccc1	none
COCCCN1C(=O)c2ccc(C(=O)OCC(=O)NCCc3ccccc3)cc2C1=O	S1P4 ag 16 | S1P4 ag conf inactive | S1P1 ag inactive
Cc1[nH]c2ccccc2c1/C=N/NC(=O)c1cccc([N+](=O)[O-])c1	none
COc1ccc(SCC(=O)Nc2ccccc2Cl)cc1	S1P4 ag 113.7 | S1P4 ag conf inactive | S1P1 ag inactive
COC(=O)c1cc(C(=O)OC)cc(N2C(=O)CC(NNC(=O)c3ccc(C)cc3)C2=O)c1 (centres undefined)	S1P4 ag 28.9 | S1P4 ag conf inactive | S1P1 ag inactive
Cc1c(Nc2c3ccccc3nc3ccccc23)c(=O)n(-c2ccccc2)n1C	S1P4 ag 11.5 | S1P4 ag conf inactive | S1P1 ag inactive
CC(C)/C=N/Nc1nc(-c2ccc(Br)cc2)cs1	S1P4 ag 34.1 | S1P4 ag conf inactive | S1P1 ag inactive
Cc1ccc(S(=O)(=O)/N=C2\CN(C)C(=O)N2C)cc1	S1P4 ag 16.5 | S1P4 ag conf inactive | S1P1 ag inactive
O=C1/C(=C/c2ccncc2)CCc2ccccc21	none
Cc1cccc(CN(C(=S)Nc2c(C)cccc2C)c2cccnc2)c1	S1P4 ag 18 | S1P4 ag conf inactive | S1P1 ag inactive
NC(=O)c1cc2ccc(O)cc2oc1=NCc1ccccc1	S1P4 ag 79 (no result: Biofilm kill mix) | S1P4 ag conf inactive | S1P1 ag inactive
C(=C\c1nccc2c1[nH]c1ccccc12)/c1ccccc1	S1P4 ag 11.2 | S1P4 ag conf inactive | S1P1 ag inactive
Cc1ccc(/C=N\NC(=O)C2CC(=O)N(c3ccccc3)C2)o1 (centres undefined)	none
CS(=O)(=O)n1nc(-c2ccc(Cl)cc2)nc1N	none
COc1ccc(NC(=O)c2cc(-c3ccccc3)nc3c2c(C)nn3-c2ccccc2)c(OC)c1	S1P4 ag 23.5 | S1P4 ag conf inactive | S1P1 ag inactive
COc1ccc(N2CCN(C(CNC(=O)C(=O)NCC3CCCO3)c3ccco3)CC2)cc1 (centres undefined)	S1P4 ag 13 (no result: Mdm2 ligase inh) | S1P4 ag conf inactive | S1P1 ag inactive
CN(C)c1oc(-c2ccccc2)nc1C#N	none (no result: Biofilm kill mix, S1P3 antagonist)
Cn1c(-c2cc3ccc(OC(=O)C(C)(C)C)cc3oc2=O)nc2ccccc21	S1P4 ag 24.1 (no result: Biofilm kill mix, S1P3 antagonist) | S1P4 ag conf 18.4 | S1P1 ag inactive
Cc1csc(C(C)N(C)C(=O)CCc2nnc(CCc3ccccc3)o2)n1 (centres undefined)	none
Cc1ccccc1-n1c(=O)[nH]c(=O)c2c(N)c(C(=O)c3ccc(Cl)cc3)sc21	S1P4 ag 83 | S1P4 ag conf inactive | S1P1 ag inactive
O=C(Cc1cccs1)Nc1ccccc1C(=O)O	S1P4 ag 117.4 (no result: Biofilm kill mix) | S1P4 ag conf inactive | S1P1 ag inactive
O=S(=O)(c1cccc(-c2n[nH]c(=S)n2C2CCCC2)c1)N1CCOCC1	none
c1ccc(-c2nccc(-c3ccc(-n4cnc5ccccc54)cc3)n2)cc1	S1P4 ag 83 (no result: Biofilm kill mix, S1P3 antagonist) | S1P4 ag conf inactive | S1P1 ag inactive
COc1ccc(/C=N/NC(=O)Cn2nnc3ccccc32)cc1OC	S1P4 ag 132 | S1P4 ag conf inactive | S1P1 ag inactive
Cc1ccc2nc(Cl)c(/C=C/C(=O)c3ccco3)cc2c1	none
CC(C)(C)c1ccc(C(=O)NCC(=O)OCc2ccc([N+](=O)[O-])cc2)cc1	S1P4 ag 14.1 | S1P4 ag conf inactive | S1P1 ag inactive
CCc1ccc(Nc2nnc(SC3CCOC3=O)s2)cc1 (centres undefined)	none
COc1ccc(CCNC(=O)COC(=O)C23CC4CC(CC(C4)C2)C3)cc1	S1P4 ag 11.1 | S1P4 ag conf inactive | S1P1 ag inactive
